{"source": "ChEMBL document CHEMBL4725426", "about": "“Targeted Detection of Cyclooxygenase-1 in Ovarian Cancer” (ACS Med Chem Lett, 2020)", "key": {"[1]": {"test": "Drug uptake in NU-Fox1nu nude mouse allografted with mouse ID8-NGL cells at 2 mg/kg, ip measured after 3 to 4 hrs post-drug administration by IVIS spectrum in vivo fluorescence imaging analysis", "format": "ADME, organism-based", "conditions": "time 3-4 hrs", "how_it_was_run": "(§1)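 Female athymic nude mice bearing ID8-NGL flank allografts (left hind flank, grown to 750–1000 mm³; n = 6). Probe given i.p. at 2 mg/kg in DMSO. Imaged under light anesthesia on an IVIS system 3 to 4 h post-injection.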"}, "[2]": {"test": "Drug uptake in NU-Fox1nu nude mouse xenografted with COX-1 expressing human OVCAR3 cells at 1 mg/kg, ip and measured after 3 to 4 hrs post-drug administration by IVIS spectrum in vivo fluorescence imaging analysis", "format": "ADME, organism-based", "conditions": "time 3-4 hrs", "how_it_was_run": "(§2)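 Female athymic nude mice carried subcutaneous OVCAR-3 xenografts on the left hind flank, grown to about 750–1000 mm³. Probe given i.p. at 1 mg/kg in DMSO. Mice lightly anesthetized and imaged on an IVIS system at 15 min, 30 min, 1, 2, 3 and 4 h post-injection.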"}, "[3]": {"test": "Drug uptake in tumor of NU-Fox1nu nude mouse xenografted with COX-1 expressing human OVCAR3 cells at 1 mg/kg, ip by IVIS spectrum ex vivo fluorescence imaging analysis", "format": "ADME, organism-based, Neoplasm", "how_it_was_run": "(§3)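 OVCAR-3 xenograft-bearing female nude mice (tumors 750–1000 mm³) were dosed with probe at 1 mg/kg i.p. in DMSO. After in vivo imaging, tumor, muscle, kidney and liver were collected and imaged ex vivo.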"}, "[4]": {"test": "Drug uptake in kidney of NU-Fox1nu nude mouse xenografted with COX-1 expressing human OVCAR3 cells at 1 mg/kg, ip by IVIS spectrum ex vivo fluorescence imaging analysis", "format": "ADME, organism-based", "how_it_was_run": "as §3"}, "[5]": {"target": "T1, Prostaglandin G/H synthase 1 (Homo sapiens, UniProt P23219)", "T1 sequence (P23219 whole entry)": "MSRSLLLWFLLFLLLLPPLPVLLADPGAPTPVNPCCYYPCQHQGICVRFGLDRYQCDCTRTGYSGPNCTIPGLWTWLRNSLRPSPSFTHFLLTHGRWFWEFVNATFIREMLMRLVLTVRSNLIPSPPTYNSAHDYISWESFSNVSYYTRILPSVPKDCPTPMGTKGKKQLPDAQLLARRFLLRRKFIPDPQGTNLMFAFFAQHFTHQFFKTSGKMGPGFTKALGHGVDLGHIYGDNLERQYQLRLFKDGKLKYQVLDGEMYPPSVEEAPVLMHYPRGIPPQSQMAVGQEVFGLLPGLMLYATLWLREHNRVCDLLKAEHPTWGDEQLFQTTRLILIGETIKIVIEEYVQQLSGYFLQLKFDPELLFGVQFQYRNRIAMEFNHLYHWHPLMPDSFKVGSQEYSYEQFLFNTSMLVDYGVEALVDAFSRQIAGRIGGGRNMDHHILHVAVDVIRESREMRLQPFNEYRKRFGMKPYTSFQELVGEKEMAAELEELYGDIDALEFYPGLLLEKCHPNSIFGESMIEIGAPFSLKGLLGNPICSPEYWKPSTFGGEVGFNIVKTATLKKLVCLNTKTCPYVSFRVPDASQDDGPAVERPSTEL", "test": "(§4) Binding affinity to COX-1 in human OVCAR3 cells assessed as protein labeling treated for 30 mins and subsequent compound washout followed by cultured in serum media measured after 45 mins by fluorescence microscope based optical imaging analysis", "format": "cell-based", "conditions": "OVCAR-3", "how_it_was_run": "(§5)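 OVCAR-3 cells pretreated 30 min with vehicle or indomethacin, then exposed to probe 30 min, washed briefly and cultured 45 min in serum-containing medium. Intracellular fluorescence then imaged under a fluorescence microscope.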"}, "[6]": {"test": "Drug uptake in tumor of NU-Fox1nu nude mouse allografted with mouse ID8-NGL cells at 2 mg/kg, ip treated with 10 mg/kg indomethacin 1hr prior to compound treatment followed by compound administration measured after 3 to 4 hrs post-drug administration by IVIS spectrum fluorescence imaging analysis", "format": "ADME, organism-based, Neoplasm", "conditions": "in vivo, time 3-4 hrs", "how_it_was_run": "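ID8-NGL flank allografts (750–1000 mm³) in nude mice. Indomethacin 10 mg/kg i.p. in DMSO given 1 h before probe (2 mg/kg i.p. in DMSO). Tumors imaged 3 to 4 h after probe; region-of-interest light emission read at 3.5 h in relative fluorescence units.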"}, "[7]": {"test": "Drug uptake in NU-Fox1nu nude mouse xenografted with COX-1 expressing human OVCAR3 cells at 1 mg/kg, ip and measured before 2 hrs post-drug administration by IVIS spectrum in vivo fluorescence imaging analysis", "format": "ADME, organism-based", "how_it_was_run": "as §2"}, "[8]": {"test": "Drug uptake in leg muscle of NU-Fox1nu nude mouse xenografted with COX-1 expressing human OVCAR3 cells at 1 mg/kg, ip by IVIS spectrum ex vivo fluorescence imaging analysis", "format": "ADME, organism-based", "how_it_was_run": "as §3"}, "[9]": {"target": "T2, Prostaglandin G/H synthase 1 (Ovis aries, UniProt P05979)", "T2 sequence (P05979 whole entry)": "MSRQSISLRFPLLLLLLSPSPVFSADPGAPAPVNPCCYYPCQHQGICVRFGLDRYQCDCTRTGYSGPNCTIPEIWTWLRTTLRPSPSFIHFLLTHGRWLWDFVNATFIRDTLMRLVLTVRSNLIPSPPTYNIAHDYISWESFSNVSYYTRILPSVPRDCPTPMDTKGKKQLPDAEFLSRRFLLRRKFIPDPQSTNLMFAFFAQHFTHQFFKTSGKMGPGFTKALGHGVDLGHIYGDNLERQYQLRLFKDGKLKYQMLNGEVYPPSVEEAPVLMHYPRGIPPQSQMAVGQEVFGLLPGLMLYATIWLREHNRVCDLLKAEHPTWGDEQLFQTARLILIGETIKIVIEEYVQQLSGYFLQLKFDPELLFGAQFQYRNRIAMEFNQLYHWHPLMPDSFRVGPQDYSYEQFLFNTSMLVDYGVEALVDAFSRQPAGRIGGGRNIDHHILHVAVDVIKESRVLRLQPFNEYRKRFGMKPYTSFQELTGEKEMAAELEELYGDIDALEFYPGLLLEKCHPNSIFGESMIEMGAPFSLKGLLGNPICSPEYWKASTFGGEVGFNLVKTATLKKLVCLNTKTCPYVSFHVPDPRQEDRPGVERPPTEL", "test": "Inhibition of ovine COX-1 assessed as [14C] arachidonic acid remaining using [14C] arachidonic acid as substrate preincubated for 20 mins followed by substrate addition measured after 30 sec by thin layer chromatography assay", "how_it_was_run": "(§6)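 Purified ovine COX-1 or murine COX-2 preincubated 20 min with vehicle or compound at various concentrations. [1-¹⁴C]arachidonic acid was then added and the reaction run a further 30 s. Conversion read by thin layer chromatography. IC50 derived.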"}, "[10]": {"test": "Drug uptake in tumor of NU-Fox1nu nude mouse allografted with mouse ID8-NGL cells at 2 mg/kg, ip measured after 3 to 4 hrs post-drug administration by IVIS spectrum in vivo fluorescence imaging analysis relative to control", "format": "ADME, organism-based, Neoplasm", "conditions": "time 3-4 hrs", "how_it_was_run": "as §1"}, "[11]": {"target": "T1, Prostaglandin G/H synthase 1", "test": "as §4, with “pretreated with indomethacin for 30 mins followed by compound treatment” for “treated”", "format": "cell-based", "conditions": "OVCAR-3", "how_it_was_run": "as §5"}, "[12]": {"target": "T3, Prostaglandin G/H synthase 2 (Mus musculus, UniProt Q05769)", "T3 sequence (Q05769 whole entry)": "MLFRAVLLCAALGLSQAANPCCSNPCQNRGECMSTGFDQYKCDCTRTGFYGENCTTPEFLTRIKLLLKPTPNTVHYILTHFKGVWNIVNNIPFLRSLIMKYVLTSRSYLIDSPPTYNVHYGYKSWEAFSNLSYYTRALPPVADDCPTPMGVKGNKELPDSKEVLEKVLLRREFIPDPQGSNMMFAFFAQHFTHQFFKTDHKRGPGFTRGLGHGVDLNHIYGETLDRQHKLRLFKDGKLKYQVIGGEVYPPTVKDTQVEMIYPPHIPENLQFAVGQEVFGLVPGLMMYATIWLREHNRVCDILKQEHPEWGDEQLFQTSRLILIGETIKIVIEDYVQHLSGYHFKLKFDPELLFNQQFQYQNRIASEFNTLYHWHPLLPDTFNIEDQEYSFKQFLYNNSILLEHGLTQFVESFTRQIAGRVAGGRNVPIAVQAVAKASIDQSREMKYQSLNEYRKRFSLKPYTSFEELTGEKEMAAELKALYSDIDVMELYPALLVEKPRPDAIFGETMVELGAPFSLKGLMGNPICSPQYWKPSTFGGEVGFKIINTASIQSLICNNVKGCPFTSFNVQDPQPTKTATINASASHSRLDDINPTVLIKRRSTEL", "test": "Inhibition of murine COX-2 assessed as [14C] arachidonic acid remaining using [14C] arachidonic acid as substrate preincubated for 20 mins followed by substrate addition measured after 30 sec by thin layer chromatography assay", "how_it_was_run": "as §6"}, "[13]": {"target": "T1, Prostaglandin G/H synthase 1", "test": "Inhibition of COX-1 in human OVCAR3 cells assessed as [14C] arachidonic acid remaining using [14C] arachidonic acid as substrate preincubated for 30 mins followed by substrate addition measured after 30 mins", "format": "cell-based, OVCAR-3", "how_it_was_run": "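Intact OVCAR-3 cells treated 30 min with vehicle or compound across several concentrations, then given [1-¹⁴C]arachidonic acid for another 30 min. Medium aliquots were quenched, extracted, run on TLC and scanned for substrate remaining. IC50 taken from the concentration series.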"}, "[14]": {"test": "Drug uptake in liver of NU-Fox1nu nude mouse xenografted with COX-1 expressing human OVCAR3 cells at 1 mg/kg, ip by IVIS spectrum ex vivo fluorescence imaging analysis", "format": "ADME, organism-based", "how_it_was_run": "as §3"}}, "note": "Calls of active or inactive are those of the source. The rule behind the calls is not given here."}
{"smiles": "COc1ccc(-n2nc(CCC(=O)NCCCCNC(=O)c3ccc(C4=c5cc6c7c(c5Oc5c4cc4c8c5CCCN8CCC4)CCC[N+]=7CCC6)c(C(=O)[O-])c3)cc2-c2ccc(C)cc2)cc1", "values": [{"measurement": "Drug uptake", "setting": "[1]", "result": "Active"}, {"measurement": "Drug uptake", "setting": "[2]", "result": "Active"}, {"measurement": "Drug uptake", "setting": "[3]", "result": "Active"}, {"measurement": "Drug uptake", "setting": "[4]", "result": "Active"}, {"measurement": "Activity", "setting": "[5]", "result": "Active"}, {"measurement": "Drug uptake", "setting": "[6]", "result": "Not Active"}, {"measurement": "Drug uptake", "setting": "[7]", "result": "Not Active"}, {"measurement": "Drug uptake", "setting": "[8]", "result": "Active"}, {"measurement": "IC50", "setting": "[9]", "result": 94, "unit": "nM"}, {"measurement": "fold change (FC)", "setting": "[10]", "result": 8}, {"measurement": "Activity", "setting": "[11]", "result": "inactive"}, {"measurement": "IC50", "setting": "[12]", "result": "> 1000", "unit": "nM"}, {"measurement": "IC50", "setting": "[13]", "result": 44, "unit": "nM"}, {"measurement": "Drug uptake", "setting": "[14]", "result": "Active"}]}
